Some results are limits rather than exact numbers.

For this assay, the system named is Plasmodium falciparum. Briefly: In vitro antimalarial activity against ring stage of chloroquine-resistant Plasmodium falciparum W2 cultured in medium containing 10% human serum assessed as inhibition of parasite growth after 48 hrs by YOYO-1 dye based flow cytometry. Particulars: W2, 48 h. Format: functional, organism-based. The method, boiled down:
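Ring-stage microwell cultures were exposed to a range of compound concentrations for 48 h, with 0.1% DMSO maximum and in the no-inhibitor controls. Cells were fixed in 1% formaldehyde/PBS pH 7.4 for 48 h at room temperature, then stained with 1 nM YOYO-1 in 0.1% Triton X-100/PBS. Parasitemia was counted by flow cytometry, and IC50 obtained by nonlinear regression of % control parasitemia from duplicate experiments.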
As for `O=C1C(=O)N(Cc2cnnn2CCNc2ccnc3cc(Cl)ccc23)c2ccc(Cl)cc21`, the IC50 was 1370 nM.
As for `O=C1C(=O)N(Cc2cnnn2CCNc2ccnc3cc(Cl)ccc23)c2ccc(F)cc21`, the IC50 was 2300 nM.
For `O=C1C(=O)N(Cc2cnnn2-c2ccnc3cc(Cl)ccc23)c2ccc(Br)cc21` the value was more than 5000 nM; for `O=C1C(=O)N(Cc2cnnn2-c2ccnc3cc(Cl)ccc23)c2ccccc21`, more than 5000 nM.
`O=C1C(=O)N(Cc2cnnn2CCNc2ccnc3cc(Cl)ccc23)c2ccccc21`: the IC50 was 3070 nM.
For `O=C1C(=O)N(Cc2cnnn2-c2ccnc3cc(Cl)ccc23)c2ccc(F)cc21` the value was more than 5000 nM; for `O=C1C(=O)N(Cc2cnnn2CCCNc2ccnc3cc(Cl)ccc23)c2ccccc21`, 3850 nM.
For `O=C1C(=O)N(Cc2cnnn2CCNc2ccnc3cc(Cl)ccc23)c2ccc(Br)cc21` the value was 1730 nM; for `O=C1C(=O)N(Cc2cnnn2CCCNc2ccnc3cc(Cl)ccc23)c2ccc(F)cc21`, 1350 nM; for `O=C1C(=O)N(Cc2cnnn2CCCNc2ccnc3cc(Cl)ccc23)c2ccc(Br)cc21`, 1660 nM.
As for `Cc1ccc2c(c1)C(=O)C(=O)N2Cc1cnnn1CCCNc1ccnc2cc(Cl)ccc12`, the figure is 1300 nM; as for `O=C1C(=O)N(Cc2cnnn2-c2ccnc3cc(Cl)ccc23)c2ccc(Cl)cc21`, more than 5000 nM.
For `Cc1ccc2c(c1)C(=O)C(=O)N2Cc1cnnn1CCNc1ccnc2cc(Cl)ccc12`, the IC50 was determined as 1630 nM.
Consider `Cc1ccc2c(c1)C(=O)C(=O)N2Cc1cnnn1-c1ccnc2cc(Cl)ccc12`, for which the IC50 is more than 5000 nM.
For `O=C1C(=O)N(Cc2cnnn2CCCNc2ccnc3cc(Cl)ccc23)c2ccc(Cl)cc21` the value was 1210 nM.
